Assay results: ChEMBL document CHEMBL5236592, “Induction of Ferroptosis in Glioblastoma and Ovarian Cancers by a New Pyrrole Tubulin Assembly Inhibitor” (J Med Chem, 2022)
Activity calls are given as the source filed them. The calls are words filed in the database; no cut-off is given here.

Assays:
[1] = test system: T-cell line; experiment: Cytotoxicity against human primary T-lymphocytes assessed as reduction in cell viability at 0.1 uM incubated for 48 to 72 hrs by Annexin V- APC/PI staining based flow cytometry analysis; assay type: toxicity; details: time 48-72 hrs
Outline: (§1)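 T lymphocytes negatively selected from healthy-donor PBMCs isolated by density gradient. Cultured at 1.5 × 10^6/mL with 0.1, 1.0 or 2.5 μM compound, DMSO vehicle or untreated, for 48 or 72 h. Stained with annexin V-APC and propidium iodide; early and late apoptotic fractions counted by flow cytometry.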

[2] = test system: T-cell line; experiment: Cytotoxicity against human primary T-lymphocytes assessed as reduction in cell viability at 1 to 2.5 uM incubated for 48 to 72 hrs by Annexin V- APC/PI staining based flow cytometry analysis; assay type: toxicity; details: dose lower 1 µM, time lower 48 hrs, dose upper 2.5 µM, time upper 72 hrs; outline: as §1
[3] = test system: U-87MG ATCC; experiment: Induction of ferroptosis-mediated antitumor activity against human U-87 MG cells xenografted in BALB/C nu/nu mouse assessed as increase in […] level in tumor at 25 mg/kg, ip administered every 2 days for 40 days by biochemical analysis; assay type: functional, organism-based; details: time 40.0 day
Outline: (§2)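 U-87 MG or SKOV-3 sc xenografts (1 × 10^8 cells/mL) in female BALB/c nu/nu mice, 4 per group. Given 25 mg/kg ip in 100 μL every 2 days, or saline. Tumors harvested on day 40 and assayed for LPO, MDA, lactic acid, total glutathione (GSH + GSSG), ATP and Fe2+.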

[4] = test system: SK-OV-3; experiment: Induction of ferroptosis-mediated antitumor activity against human SK-OV-3 cells xenografted in BALB/C nu/nu mouse assessed as reduction in ATP level in tumor at 25 mg/kg, ip administered every 2 days for 40 days by biochemical analysis; assay type: functional, organism-based; details: time 40.0 day; outline: as §2
[5] = test system: U-87MG ATCC; experiment: Induction of ferroptosis-mediated antitumor activity against human U-87 MG cells xenografted in BALB/C nu/nu mouse assessed as reduction in total glutathione level in tumor at 25 mg/kg, ip administered every 2 days for 40 days by biochemical analysis; assay type: functional, organism-based; details: time 40.0 day; outline: as §2
[6] = test system: U-87MG ATCC; experiment: Induction of ferroptosis-mediated antitumor activity against human U-87 MG cells xenografted in BALB/C nu/nu mouse assessed as increase in Fe2+ level in tumor at 25 mg/kg, ip administered every 2 days for 40 days; assay type: functional, organism-based; details: time 40.0 day; outline: as §2
[7] = test system: SK-OV-3; experiment: Induction of ferroptosis-mediated antitumor activity against human SK-OV-3 cells xenografted in BALB/C nu/nu mouse assessed as increase in Fe2+ level in tumor at 25 mg/kg, ip administered every 2 days for 40 days; assay type: functional, organism-based; details: time 40.0 day; outline: as §2
[8] = test system: Mus musculus; experiment: Upregulation of ENDOG mRNA expression in tumor of BALB/C nu/nu mouse xenografted with human U-87 MG cells at 25 mg/kg, ip administered every 2 days for 40 days by qPCR analysis; assay type: functional, organism-based; details: time 40.0 day
Outline: (§3)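 Female BALB/c nu/nu mice bearing sc U-87 MG or SKOV-3 xenografts were dosed ip at 25 mg/kg (100 μL) every 2 days, or given saline, and tumors were taken at day 40. RNA was extracted from about 20 mg of tissue. qPCR ran 40 cycles (95 °C 15 min; 94 °C 20 s; 60 °C 34 s) on a 69-gene panel. Fold change was by 2^–ΔΔCt, with ≥1.5 counted as increased.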

[9] = test system: Mus musculus; experiment: Upregulation of Nfe2l2 mRNA expression in tumor of BALB/C nu/nu mouse xenografted with human U-87 MG cells at 25 mg/kg, ip administered every 2 days for 40 days by qPCR analysis; assay type: functional, organism-based; details: time 40.0 day
Outline: (§4)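 Female BALB/c nu/nu mice, 10 weeks old, 4 per group. Inoculated s.c. with 1 × 10^8 cells/mL of log-phase U-87 MG or SKOV-3 cells. Dosed i.p. with 100 μL at 25 mg/kg every 2 days; controls got 100 μL saline. Tumors harvested on day 40. RNA extracted from about 20 mg of tissue. qPCR panel of 69 genes, 40 cycles (94 °C 20 s, 60 °C 34 s). Analysed by 2–ΔΔCt; fold ≥1.5 taken as increased.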

[10] = test system: Mus musculus; experiment: Upregulation of Acsl4 mRNA expression in tumor of BALB/C nu/nu mouse xenografted with human U-87 MG cells at 25 mg/kg, ip administered every 2 days for 40 days by qPCR analysis; assay type: functional, organism-based; details: time 40.0 day; outline: as §3
[11] = test system: Mus musculus; experiment: Upregulation of FTL mRNA expression in tumor of BALB/C nu/nu mouse xenografted with human U-87 MG cells at 25 mg/kg, ip administered every 2 days for 40 days by qPCR analysis; assay type: functional, organism-based; details: time 40.0 day; outline: as §3
[12] = test system: Mus musculus; experiment: Upregulation of Cs mRNA expression in tumor of BALB/C nu/nu mouse xenografted with human U-87 MG cells at 25 mg/kg, ip administered every 2 days for 40 days by qPCR analysis; assay type: functional, organism-based; details: time 40.0 day; outline: as §3
[13] = test system: Mus musculus; experiment: Upregulation of TFRC mRNA expression in tumor of BALB/C nu/nu mouse xenografted with human SK-OV-3 cells at 25 mg/kg, ip administered every 2 days for 40 days by qPCR analysis; assay type: functional, organism-based; details: time 40.0 day; outline: as §4
[14] = test system: Mus musculus; experiment: Upregulation of Cbs mRNA expression in tumor of BALB/C nu/nu mouse xenografted with human SK-OV-3 cells at 25 mg/kg, ip administered every 2 days for 40 days by qPCR analysis; assay type: functional, organism-based; details: time 40.0 day; outline: as §3
[15] = test system: Mus musculus; experiment: Upregulation of Dpp4 mRNA expression in tumor of BALB/C nu/nu mouse xenografted with human SK-OV-3 cells at 25 mg/kg, ip administered every 2 days for 40 days by qPCR analysis; assay type: functional, organism-based; details: time 40.0 day; outline: as §3
[16] = test system: Mus musculus; experiment: Upregulation of Nrf2 mRNA expression in tumor of BALB/C nu/nu mouse xenografted with human SK-OV-3 cells at 25 mg/kg, ip administered every 2 days for 40 days by qPCR analysis; assay type: functional, organism-based; details: time 40.0 day; outline: as §4
[17] = test system: Mus musculus; experiment: Upregulation of Gls2 mRNA expression in tumor of BALB/C nu/nu mouse xenografted with human SK-OV-3 cells at 25 mg/kg, ip administered every 2 days for 40 days by qPCR analysis; assay type: functional, organism-based; details: time 40.0 day; outline: as §3
[18] = test system: Mus musculus; experiment: Upregulation of Cisd1 mRNA expression in tumor of BALB/C nu/nu mouse xenografted with human SK-OV-3 cells at 25 mg/kg, ip administered every 2 days for 40 days by qPCR analysis; assay type: functional, organism-based; details: time 40.0 day; outline: as §3
[19] = test system: Mus musculus; experiment: Upregulation of Sat1 mRNA expression in tumor of BALB/C nu/nu mouse xenografted with human SK-OV-3 cells at 25 mg/kg, ip administered every 2 days for 40 days by qPCR analysis; assay type: functional, organism-based; details: time 40.0 day; outline: as §4
[20] = test system: SK-OV-3; experiment: Antitumor activity against human SK-OV-3 cells xenografted in BALB/C nu/nu mouse assessed as reduction in Ki67 expression in tumor at 25 mg/kg, ip administered every 2 days for 40 days by immunofluoresence staining based assay; assay type: functional, organism-based; details: time 40.0 day
Outline: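 Female BALB/c nu/nu mice, 10 weeks old, 4 per group. Received subcutaneous U-87 MG or SKOV-3 cells (1 × 10^8 cells/mL, harvested in log phase). Dosed ip with 100 μL at 25 mg/kg every 2 days; controls got 100 μL saline on the same schedule. Sacrificed at 40 days; tumors weighed, volume = ab²/2. Tumor sections (6 μm, paraffin) stained by immunofluorescence for Ki67 or CD31 with Alexa Fluor 488 secondary.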

Question: For `COc1cc(C(=O)c2cn(-c3ncccn3)cc2-c2ccco2)cc(OC)c1OC`, which Activity [1] is on record?
Answer: Non-Toxic

Question: And the Activity [2]?
Answer: Toxic

Question: What about the Activity [3] of the same compound?
Answer: Active

Question: And the Activity [4]?
Answer: Active

Question: And the Activity [5]?
Answer: Active

Question: What about the Activity [6] of the same compound?
Answer: Active

Question: What about the Activity [7] of the same compound?
Answer: Active

Question: What about the Activity [8] of the same compound?
Answer: Active

Question: And the Activity [9]?
Answer: Active

Question: And the Activity [10]?
Answer: Active

Question: What about the Activity [11] of the same compound?
Answer: Active

Question: And the Activity [12]?
Answer: Active

Question: And the Activity [13]?
Answer: Active

Question: What about the Activity [14] of the same compound?
Answer: Active

Question: And the Activity [15]?
Answer: Active

Question: And the Activity [16]?
Answer: Active

Question: And the Activity [17]?
Answer: Active

Question: And the Activity [18]?
Answer: Active

Question: What about the Activity [19] of the same compound?
Answer: Active

Question: What about the Activity [20] of the same compound?
Answer: Active
